# Results published in ChEMBL document CHEMBL4017510, “Nitazoxanide Analogs Require Nitroreduction for Antimicrobial Activity in Mycobacterium smegmatis” (J Med Chem, 2017).
# The source made the active and inactive calls.
# Tests used:
# Mycolicibacterium aurum [1] = experiment: Growth inhibition of Mycobacterium aurum at 0.4 uM after overnight incubation by resazurin microdilution assay relative to control; assay type: functional; conditions: read-out: GI
# Outline: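 Single-concentration screen at 0.15 μg/mL (average 0.4 μM). M. aurum (20-fold dilution of an OD600 0.2–0.3 culture) was grown in 7H9 with 0.1% casitone, 0.5% glycerol, OADC and 0.002% resazurin for 18 h at 37 °C. Read-out was ΔOD (OD570 − OD604). Percent viability was normalized to DMSO (100%) and kanamycin (0%) controls.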
# [2] = tested on: Mycolicibacterium smegmatis; experiment: Antibacterial activity against Mycobacterium smegmatis MC2 155 by resazurin microdilution assay; assay type: functional; conditions: str. MC2 155
# Outline: (§1)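 Two-fold drug dilutions in 96-well plates with species-appropriate medium. Each well receives an inoculum of about 1 × 10^3 UFC. Each plate has a no-drug growth control and a no-bacteria medium control. Resazurin is added to 0.003% final. Incubation time and temperature vary by species. MIC is the lowest concentration preventing the blue-to-pink (resorufin) colour change.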
# Staphylococcus aureus = experiment: Antibacterial activity against Staphylococcus aureus by resazurin microdilution assay; assay type: functional
# Outline: (§2)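 Clinical isolates were grown at 37 °C in Mueller−Hinton broth. Two-fold dilutions were made in 96-well plates and inoculated with about 1 × 10^3 UFC per well. Growth controls (no antibiotic) and medium controls (no bacteria) were included. Resazurin was added to 0.003% final. MIC was the lowest concentration that prevented the blue-to-pink color change.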
# Mycolicibacterium aurum [3] = experiment: Antibacterial activity against Mycobacterium aurum after overnight incubation by resazurin microdilution assay; assay type: functional
# Outline: (§3)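 Mycobacteria were cultured in Middlebrook 7H9 with ADC and glycerol, at 32 °C for M. marinum (4 days) or with overnight incubation for M. aurum. Resazurin microdilution used 2-fold dilutions and about 1 × 10^3 UFC per well, with growth and medium controls. Resazurin 0.003% final. MIC defined as the lowest concentration preventing the blue-to-pink change.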
# Pseudomonas aeruginosa = experiment: Antibacterial activity against Pseudomonas aeruginosa by resazurin microdilution assay; assay type: functional; outline: as §2
# Klebsiella pneumoniae = experiment: Antibacterial activity against Klebsiella pneumoniae by resazurin microdilution assay; assay type: functional; outline: as §2
# Mycobacterium marinum = experiment: Antibacterial activity against Mycobacterium marinum after 4 days by resazurin microdilution assay; assay type: functional; conditions: 96 h; outline: as §3
# [4] = tested on: Mycolicibacterium smegmatis; experiment: Antibacterial activity against Mycobacterium smegmatis harboring 126E6 mutant measured after 24 hrs by resazurin microdilution assay; assay type: functional; outline: as §1
# Mycobacterium avium = experiment: Antibacterial activity against Mycobacterium avium after 7 days by resazurin microdilution assay; assay type: functional; conditions: 168 h; outline: as §1
# Escherichia coli = experiment: Antibacterial activity against Escherichia coli after 6 hrs by resazurin microdilution assay; assay type: functional
# Outline: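 Clinical isolate of E. coli in Mueller−Hinton broth at 37 °C, 6 h incubation. Two-fold dilution series in 96-well plates with about 1 × 10^3 UFC per well. Growth and medium-only controls were run. Resazurin at 0.003% final. MIC taken as the lowest concentration blocking reduction of resazurin (blue) to resorufin (pink).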
# Vero = experiment: Cytotoxicity against African green monkey Vero cells; assay type: cell-based; conditions: Chlorocebus sabaeus
# Klebsiella aerogenes = experiment: Antibacterial activity against Enterobacter aerogenes by resazurin microdilution assay; assay type: functional; outline: as §2
# Streptococcus agalactiae = experiment: Antibacterial activity against Streptococcus agalactiae NEM316 by resazurin microdilution assay; assay type: functional
# Outline: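 S. agalactiae NEM316 in Todd−Hewitt broth at 37 °C. Compounds were tested as 2-fold dilutions in 96 wells with an inoculum of about 1 × 10^3 UFC per well. Controls without antibiotic or without bacteria were included. Resazurin 0.003% final. MIC was the lowest concentration preventing the color change from blue to pink.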
# [5] = tested on: Mycobacterium tuberculosis; experiment: Antibacterial activity against Mycobacterium tuberculosis H37Rv after 7 days by resazurin microdilution assay; assay type: functional; conditions: 168 h; outline: as §1
# [6] = tested on: Mycolicibacterium smegmatis; experiment: Antibacterial activity against Mycobacterium smegmatis harboring 126E6 mutant at 51.6 uM measured after 24 hrs by resazurin microdilution assay; assay type: functional
# Outline: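 Hypersensitivity screen of the M. smegmatis Tn611 transposon mutant collection. Wells receive 2 μL from each mutant in Middlebrook 7H9 with ADC, 0.05% Tween 80, kanamycin and PANTA, with compound at 20 μg/mL final. Drug-free plates serve as growth controls. Plates are incubated 48 h at 37 °C, with resazurin (0.003% final) added at 24 h. Clones failing to grow are scored.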
# [7] = Drug metabolism in Mycobacterium smegmatis 126E6 assessed as NfnB-mediated hydroxyl […] formation after 3 hrs by LC-MS/MS analysis; assay type: ADME; conditions: mycolicibacterium smegmatis
# Outline: (§4)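 M. smegmatis wild type or transposon mutant 126E6 was grown in 7H9 to OD600 0.6 at 37 °C. 5 mL aliquots received 0.3 mg of compound or none and were incubated 3 h. Cultures were sonicated, cleared and filtered (0.45 μm), then mixed with acetonitrile/methanol/water. Analysis was aqueous normal-phase LC with ESI QTOF, reported as ion counts per mL, including the hydroxylamine intermediate (m/z 372.0012).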
# [8] = tested on: Mycolicibacterium smegmatis; experiment: Drug metabolism in Mycobacterium smegmatis assessed as hydroxyl […] formation after 3 hrs by LC-MS/MS analysis; assay type: ADME; outline: as §4
Structure (SMILES),inhibition of growth at 0.4 µM (Mycolicibacterium aurum [1]) [%],MIC [2] [µM],MIC (Staphylococcus aureus) [µM],MIC (Mycolicibacterium aurum [3]) [µM],MIC (Pseudomonas aeruginosa) [µM],MIC (Klebsiella pneumoniae) [µM],MIC (Mycobacterium marinum) [µM],MIC [4] [µM],MIC (Mycobacterium avium) [µM],MIC (Escherichia coli) [µM],IC50 (Vero) [µM],MIC (Klebsiella aerogenes) [µM],MIC (Streptococcus agalactiae) [µM],MIC [5] [µM],Activity [6],Drug metabolism [7],Drug metabolism [8]
O=C(Nc1ncc([N+](=O)[O-])s1)c1ccc(Cl)cc1Cl,> 40,78.5,6.2,2.45,93,> 93,18.8,18.6,46.6,> 93,> 100,> 93,> 93,78.5,–,–,–
CCCOc1ccc(C(=O)Nc2ncc([N+](=O)[O-])s2)cc1Br,> 40,> 129,2.33,1,> 129,> 129,4.03,10.1,77.7,> 129,> 100,> 129,> 129,77.6,Active,Metabolite_Detected,Metabolite_Notdetected
O=C(Nc1ncc([N+](=O)[O-])s1)c1ccccc1OC(F)(F)F,> 40,75,48.8,4.65,93.6,> 93.6,9,19.6,11.7,> 93.6,–,> 93.6,> 93.6,75,–,–,–
